Experimental data from ChEMBL document CHEMBL4261566, “New application of tiplaxtinin as an effective FtsZ-targeting chemotype for an antimicrobial study” (2017).
Converted amounts (≈) assume the structure as drawn. The source made the active and inactive calls. The calls are words filed in the database; no cut-off is given here.

Experiments:
Staphylococcus aureus [1] = assay: Antibacterial activity against methicillin-resistant Staphylococcus aureus USA300 2690 after 18 hrs by broth microdilution method; type: functional; settings: USA300 2690, 18 h
Staphylococcus aureus [2] = assay: Antibacterial activity against methicillin-resistant Staphylococcus aureus ATCC BAA-1717 after 18 hrs by broth microdilution method; type: functional; settings: ATCC BAA-1717, 18 h
Enterococcus faecium [3] = assay: Antibacterial activity against Enterococcus faecium ATCC 49624 after 18 hrs by broth microdilution method; type: functional; settings: ATCC 49624, 18 h
Klebsiella pneumoniae = assay: Antibacterial activity against Klebsiella pneumoniae ATCC BAA-1144 after 18 hrs by broth microdilution method; type: functional; settings: ATCC BAA-1144, 18 h
Pseudomonas aeruginosa = assay: Antibacterial activity against Pseudomonas aeruginosa ATCC BAA-2108 after 18 hrs by broth microdilution method; type: functional; settings: ATCC BAA-2108, 18 h
Staphylococcus aureus [4] = assay: Antibacterial activity against methicillin-resistant Staphylococcus aureus ATCC BAA-41 after 18 hrs by broth microdilution method; type: functional; settings: ATCC BAA-41, 18 h
Bacillus subtilis [5] = assay: Antibacterial activity against Bacillus subtilis 168 after 18 hrs by broth microdilution method; type: functional; settings: subsp. subtilis str. 168, 18 h
Staphylococcus aureus [6] = assay: Antibacterial activity against methicillin-resistant Staphylococcus aureus ATCC 43300 after 18 hrs by broth microdilution method; type: functional; settings: ATCC 43300, 18 h
Staphylococcus aureus [7] = assay: Antibacterial activity against methicillin-resistant Staphylococcus aureus ATCC BAA-1720 after 18 hrs by broth microdilution method; type: functional; settings: ATCC BAA-1720, 18 h
[8] = target: T1, Cell division protein FtsZ (Staphylococcus aureus) (UniProt P0A031); assay: Inhibition of recombinant Staphylococcus aureus FtsZ GTPase activity preincubated for 10 mins followed by GTP addition and measured after 30 mins
T1 sequence (whole entry): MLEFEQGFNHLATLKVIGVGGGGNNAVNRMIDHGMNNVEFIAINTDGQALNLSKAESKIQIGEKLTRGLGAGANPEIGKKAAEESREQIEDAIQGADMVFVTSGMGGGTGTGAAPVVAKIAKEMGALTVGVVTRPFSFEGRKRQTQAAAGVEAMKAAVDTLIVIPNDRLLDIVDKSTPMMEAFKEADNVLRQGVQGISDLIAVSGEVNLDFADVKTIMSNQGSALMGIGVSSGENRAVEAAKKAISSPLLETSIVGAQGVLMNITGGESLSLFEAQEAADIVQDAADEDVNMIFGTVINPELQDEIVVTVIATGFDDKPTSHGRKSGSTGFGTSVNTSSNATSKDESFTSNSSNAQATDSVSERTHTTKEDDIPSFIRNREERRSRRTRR

Bacillus subtilis [9] = assay: Bactericidal activity against Bacillus subtilis 168 assessed as reduction in bacterial load at MIC to 4 times MIC after 24 hrs relative to control; type: functional, subsp. subtilis str. 168
Summary of the method: (§1)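 Time-kill assay: a growing culture (S. aureus ATCC 29213 or B. subtilis 168) was exposed at time zero to 1×, 2× and 4× the MIC. Viable cell numbers were followed over 24 h, and the log reduction in viable count was recorded.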

Staphylococcus aureus [10] = assay: Antibacterial activity against methicillin-resistant Staphylococcus aureus ATCC 33591 after 18 hrs by broth microdilution method; type: functional; settings: ATCC 33591, 18 h
Enterococcus faecalis = assay: Antibacterial activity against Enterococcus faecalis ATCC 29212 after 18 hrs by broth microdilution method; type: functional; settings: ATCC 29212, 18 h
[11] = target: T1, Cell division protein FtsZ (Staphylococcus aureus); assay: Induction of recombinant Staphylococcus aureus FtsZ polymerization assessed as increase in bundling of protein protofilaments at 4 ug/ml preincubated for 10 mins followed by GTP addition and measured after 15 mins by transmission electron microscopic method
Enterococcus faecium [12] = assay: Antibacterial activity against vancomycin-resistant Enterococcus faecium ATCC 700221 after 18 hrs by broth microdilution method; type: functional; settings: ATCC 700221, 18 h
Staphylococcus aureus [13] = assay: Antibacterial activity against methicillin-resistant Staphylococcus aureus ATCC BAA-1747 after 18 hrs by broth microdilution method; type: functional; settings: ATCC BAA-1747, 18 h
Staphylococcus aureus [14] = assay: Antibacterial activity against methicillin-resistant Staphylococcus aureus ATCC 33592 after 18 hrs by broth microdilution method; type: functional; settings: ATCC 33592, 18 h
[15] = target: T1, Cell division protein FtsZ (Staphylococcus aureus); assay: Induction of recombinant Staphylococcus aureus FtsZ polymerization by 90degree light scattering-based fluorescence spectrometric analysis
Summary of the method: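 S. aureus FtsZ was cloned, overexpressed and purified. Polymerization was followed over time by 90° light scattering in a thermostatically controlled fluorescence spectrometer, […] change at 600 nm. Compound was tested at 2 to 8 μg mL–1 against a no-compound profile. Methicillin served as the non-FtsZ-targeting control antibiotic.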

Bacteria = assay: Induction of bacterial GFP-fused FtsZ polymerization expressed in Bacillus subtilis 168 assessed as misformation of Z-ring at 2 ug/ml after 4 hrs by fluorescence microscopic method
Summary of the method: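 B. subtilis 168 carrying a GFP–FtsZ construct was treated with compound or with DMSO as control. Z-ring formation was then examined by fluorescence microscopy.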

Staphylococcus aureus [16] = assay: Antibacterial activity against Staphylococcus aureus ATCC 29213 after 18 hrs by broth microdilution method; type: functional; settings: ATCC 29213, 18 h
[17] = system: Staphylococcus epidermidis; assay: Antibacterial activity against Staphylococcus epidermidis ATCC 12228 after 18 hrs by broth microdilution method; type: functional; settings: ATCC 12228, 18 h
Escherichia coli = assay: Antibacterial activity against Escherichia coli ATCC 25922 after 18 hrs by broth microdilution method; type: functional; settings: ATCC 25922, 18 h
Staphylococcus aureus [18] = assay: Antibacterial activity against Staphylococcus aureus ATCC 29247 after 18 hrs by broth microdilution method; type: functional; settings: ATCC 29247, 18 h
[19] = target: T1, Cell division protein FtsZ (Staphylococcus aureus); assay: Induction of recombinant Staphylococcus aureus FtsZ polymerization assessed as increase in size of polymers at 4 ug/ml preincubated for 10 mins followed by GTP addition and measured after 15 mins by transmission electron microscopic method
Staphylococcus aureus [20] = assay: Antibacterial activity against methicillin-resistant Staphylococcus aureus USA300 417 after 18 hrs by broth microdilution method; type: functional; settings: USA300 417, 18 h
Staphylococcus aureus [21] = assay: Bactericidal activity against Staphylococcus aureus ATCC 29213 assessed as reduction in bacterial load at MIC to 4 times MIC after 24 hrs relative to control; type: functional; summary of the method: as §1
[22] = target: T2, Cell division protein FtsZ (Bacillus subtilis (strain 168)) (UniProt P17865); assay: Inhibition of cell division function of FtsZ in Bacillus subtilis 168 assessed as increase in cell length at 2 ug/ml after 5 hrs by phase contrast light microscopic method; settings: Bacillus subtilis subsp. subtilis str. 168
T2 sequence (whole entry): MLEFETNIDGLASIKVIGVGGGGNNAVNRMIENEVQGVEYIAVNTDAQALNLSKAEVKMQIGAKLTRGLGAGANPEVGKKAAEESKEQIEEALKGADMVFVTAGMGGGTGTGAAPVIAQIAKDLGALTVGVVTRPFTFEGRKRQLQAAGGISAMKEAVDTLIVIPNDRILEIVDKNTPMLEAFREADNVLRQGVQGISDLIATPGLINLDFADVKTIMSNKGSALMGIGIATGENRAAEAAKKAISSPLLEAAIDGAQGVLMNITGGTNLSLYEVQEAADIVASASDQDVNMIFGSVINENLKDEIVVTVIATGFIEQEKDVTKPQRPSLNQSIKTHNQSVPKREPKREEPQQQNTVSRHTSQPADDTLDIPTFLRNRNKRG
Summary of the method: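 B. subtilis 168 cells were grown with or without 2 μg mL–1 compound. Cell morphology, including filamentation, was then examined by microscopy.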

[23] = target: T1, Cell division protein FtsZ (Staphylococcus aureus); assay: Induction of recombinant Staphylococcus aureus FtsZ polymerization at 10 ug/ml by 90degree light scattering-based fluorescence spectrometric analysis
Summary of the method: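 Recombinant S. aureus FtsZ cloned, overexpressed and purified. Polymerization followed over time by 90° light scattering in a thermostatically controlled fluorescence spectrometer, read as absorbance at 600 nm. Profiles recorded with and without compound. Methicillin served as the non-FtsZ-targeting control antibiotic.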

Work on `O=C(O)C(=O)c1cn(Cc2ccccc2)c2ccc(-c3ccc(OC(F)(F)F)cc3)cc12` [TIPLASININ] yielded an MIC90 (Staphylococcus aureus [1]) of 2 µg/mL (≈ 4.55 µM), an MIC90 (Staphylococcus aureus [2]) of 4 µg/mL (≈ 9.1 µM) and an MIC90 (Enterococcus faecium [3]) of 4 µg/mL (≈ 9.1 µM). The MIC90 (Klebsiella pneumoniae) was over 48 µg/mL, the MIC90 (Pseudomonas aeruginosa) was over 48 µg/mL and the MIC90 (Staphylococcus aureus [4]) was 4 µg/mL (≈ 9.1 µM). For the same compound, the MIC90 (Bacillus subtilis [5]) was 2 µg/mL (≈ 4.55 µM), the MIC90 (Staphylococcus aureus [6]) was 4 µg/mL (≈ 9.1 µM) and the MIC90 (Staphylococcus aureus [7]) was 4 µg/mL (≈ 9.1 µM). For the same compound, the inhibition [8] was “Dose-dependent effect”, the Activity (Bacillus subtilis [9]) was over 3 deltalog10CFU/ml and the MIC90 (Staphylococcus aureus [10]) was 4 µg/mL (≈ 9.1 µM). The MIC90 (Enterococcus faecalis) was 4 µg/mL (≈ 9.1 µM), the Activity [11] was “Active” and the MIC90 (Enterococcus faecium [12]) was 4 µg/mL (≈ 9.1 µM). The MIC90 (Staphylococcus aureus [13]) was 4 µg/mL (≈ 9.1 µM), the MIC90 (Staphylococcus aureus [14]) was 4 µg/mL (≈ 9.1 µM) and the Activity [15] was “Dose-dependent effect”. For the same compound, the Activity (Bacteria) was “Active”, the MIC90 (Staphylococcus aureus [16]) was 2 µg/mL (≈ 4.55 µM) and the MIC90 [17] was 2 µg/mL (≈ 4.55 µM). The MIC90 (Escherichia coli) was over 48 µg/mL, the MIC90 (Staphylococcus aureus [18]) was 2 µg/mL (≈ 4.55 µM) and the Activity [19] was “Active”. For the same compound, the MIC90 (Staphylococcus aureus [20]) was 2 µg/mL (≈ 4.55 µM), the Activity (Staphylococcus aureus [21]) was over 3 deltalog10CFU/ml and the inhibition [22] was “Active”.

In the case of `COc1cccc(OC)c1C(=O)N[C@@H]1C(=O)N2[C@@H]1SC(C)(C)[C@@H]2C(=O)O` [METHICILLIN], the MIC90 (Staphylococcus aureus [1]) is reported as 256 µg/mL (≈ 673 µM), the MIC90 (Staphylococcus aureus [2]) is reported as 512 µg/mL (≈ 1350 µM) and the MIC90 (Enterococcus faecium [3]) is reported as 1.5 µg/mL (≈ 3.94 µM). For the same compound, the MIC90 (Klebsiella pneumoniae) was over 256 µg/mL, the MIC90 (Pseudomonas aeruginosa) was over 256 µg/mL and the MIC90 (Staphylococcus aureus [4]) was 1020 µg/mL (≈ 2690 µM). For the same compound, the MIC90 (Bacillus subtilis [5]) was under 1 µg/mL, the MIC90 (Staphylococcus aureus [6]) was 512 µg/mL (≈ 1350 µM) and the MIC90 (Staphylococcus aureus [7]) was 1020 µg/mL (≈ 2690 µM). The MIC90 (Staphylococcus aureus [10]) was 1020 µg/mL (≈ 2690 µM), the MIC90 (Enterococcus faecalis) was 0.75 µg/mL (≈ 1.97 µM) and the MIC90 (Enterococcus faecium [12]) was 1.5 µg/mL (≈ 3.94 µM). For the same compound, the MIC90 (Staphylococcus aureus [13]) was 256 µg/mL (≈ 673 µM), the MIC90 (Staphylococcus aureus [14]) was 512 µg/mL (≈ 1350 µM) and the MIC90 (Staphylococcus aureus [16]) was under 1 µg/mL. For the same compound, the MIC90 [17] was 0.75 µg/mL (≈ 1.97 µM), the Activity [23] was “inactive” and the MIC90 (Escherichia coli) was 3 µg/mL (≈ 7.89 µM). For the same compound, the MIC90 (Staphylococcus aureus [18]) was 6 µg/mL (≈ 15.8 µM) and the MIC90 (Staphylococcus aureus [20]) was 512 µg/mL (≈ 1350 µM).

For `CN[C@H](CC(C)C)C(=O)N[C@H]1C(=O)N[C@@H](CC(N)=O)C(=O)N[C@H]2C(=O)N[C@H]3C(=O)N[C@H](C(=O)N[C@H](C(=O)O)c4cc(O)cc(O)c4-c4cc3ccc4O)[C@H](O)c3ccc(c(Cl)c3)Oc3cc2cc(c3O[C@@H]2O[C@H](CO)[C@@H](O)[C@H](O)[C@H]2O[C@H]2C[C@](C)(N)[C@H](O)[C@H](C)O2)Oc2ccc(cc2Cl)[C@H]1O` [VANCOMYCIN], the MIC90 (Enterococcus faecium [12]) was over 96 µg/mL.
